As a reminder, the pKb is the Kb on a negative log10 scale, so that one unit is a factor of ten.

The target in assay [1] is Muscarinic acetylcholine receptor M3 (Rattus norvegicus) (UniProt P08483). The assay is described as follows: In vitro antimuscarinic activity against the M3 muscarinic receptor subtype in rat bladder. The method, boiled down: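 Rat urinary detrusor strips (extratrigonal, 1 cm × 2 mm), fasted overnight, isotonic recording at 1 g resting tension; 30–45 min equilibration. Cumulative furtrethonium curves in 0.5 log-unit increments, repeated until two matched, then final curve after ≥30 min with test compound. E50 by four-parameter logistic fit; pKb = log(DR−1) − log[B], mean ± SE.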
Chain of Muscarinic acetylcholine receptor M3 (Rattus norvegicus) (P08483 whole entry, looked up): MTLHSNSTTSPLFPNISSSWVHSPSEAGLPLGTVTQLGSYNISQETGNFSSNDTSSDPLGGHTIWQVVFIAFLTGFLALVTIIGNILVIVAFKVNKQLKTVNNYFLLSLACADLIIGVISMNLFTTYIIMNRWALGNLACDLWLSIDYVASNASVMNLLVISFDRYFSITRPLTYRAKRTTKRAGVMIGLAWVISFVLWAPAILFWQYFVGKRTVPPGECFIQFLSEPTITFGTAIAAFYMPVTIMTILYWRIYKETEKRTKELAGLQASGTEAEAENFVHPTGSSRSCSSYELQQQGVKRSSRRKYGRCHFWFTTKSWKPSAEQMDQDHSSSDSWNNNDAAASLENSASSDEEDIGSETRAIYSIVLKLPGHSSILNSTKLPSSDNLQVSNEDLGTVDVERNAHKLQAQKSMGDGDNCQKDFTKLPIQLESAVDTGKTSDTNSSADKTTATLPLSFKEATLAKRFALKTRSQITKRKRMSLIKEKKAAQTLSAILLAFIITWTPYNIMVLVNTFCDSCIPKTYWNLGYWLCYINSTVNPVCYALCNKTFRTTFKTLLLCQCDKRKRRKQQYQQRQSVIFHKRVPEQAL

Assay [2] has the same target. The assay is described as follows: In vitro antimuscarinic activity against the M3 muscarinic receptor subtype in rat ileum. It counts as tissue-based. The method, boiled down: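 Rat longitudinal ileum segments (~2 cm), fasted overnight, isotonic recording at 0.5 g resting tension; 30–45 min equilibration. Cumulative furtrethonium curves in 0.5 log-unit increments, repeated until two matched, then final curve after ≥30 min with test compound. E50 by four-parameter logistic fit; pKb = log(DR−1) − log[B], mean ± SE.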

For assay [3], the target named is T1, Muscarinic acetylcholine receptor M2 (Homo sapiens) (UniProt P08172).
T1 sequence (whole entry): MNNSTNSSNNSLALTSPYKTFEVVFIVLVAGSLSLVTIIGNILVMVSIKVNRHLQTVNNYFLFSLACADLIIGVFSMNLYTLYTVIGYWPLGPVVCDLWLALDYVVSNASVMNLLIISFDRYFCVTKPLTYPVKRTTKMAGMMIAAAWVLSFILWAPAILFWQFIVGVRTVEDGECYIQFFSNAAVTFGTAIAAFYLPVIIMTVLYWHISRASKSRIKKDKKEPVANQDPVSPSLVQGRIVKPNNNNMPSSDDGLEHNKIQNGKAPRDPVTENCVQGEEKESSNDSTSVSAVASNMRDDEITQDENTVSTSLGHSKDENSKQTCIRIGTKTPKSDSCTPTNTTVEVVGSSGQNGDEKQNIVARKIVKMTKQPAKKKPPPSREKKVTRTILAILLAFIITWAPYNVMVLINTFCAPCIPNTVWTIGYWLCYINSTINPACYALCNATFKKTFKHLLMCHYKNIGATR
Put plainly: In vitro antimuscarinic activity against the M2 muscarinic receptor subtype in guinea pig atria. Conditions: Cavia porcellus; target entry is the homologue from another species. The method, boiled down:
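Guinea pig atria (both), fasted overnight, resting tension 1 g, force recorded; 30–45 min equilibration. Cumulative carbachol curves in 0.25 log-unit increments, repeated until two matched, then final curve after ≥30 min with test compound. E50 from four-parameter logistic fit; pKb = log(DR−1) − log[B], mean ± SE.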

As to `O=C(OCc1ccc(CN2CCOCC2)o1)C(c1ccccc1)C1CCCCC1` (stereo not given), the figures for the pKb in assay [1], in assay [2] and in assay [3] were 5.7, 5.5 and less than 5, respectively.

As for `CN(Cc1ccc(COC(=O)C(c2ccccc2)C2CCCCC2)o1)C1CCCCC1` (stereo not given), the figures for the pKb in assay [1], in assay [2] and in assay [3] were less than 5, 6.5 and less than 4.5, respectively.

Turning to `O=C(OCc1ccc(CN2CCCCC2)o1)C(c1ccccc1)C1CCCCC1` (stereo not given), the values for the pKb in assay [1], in assay [2] and in assay [3] were 5.3, 6.3 and less than 5, respectively.

Take `CN(C)Cc1ccc(COC(=O)C(O)(C2CCCCC2)C2CCCCC2)o1`: the pKb in assay [1] was 7.2; in assay [2] it was 7.1; in assay [3] it was less than 5.

For the molecule `O=C(OCc1ccc(CN2CCCCC2)o1)C(c1ccccc1)c1ccccc1`, the negative-log Kb (pKb) in assay [1] is 6.2; in assay [2], 6; in assay [3], less than 5.

Turning to `CN(C)Cc1ccc(COC(=O)C(c2ccccc2)c2ccccc2)o1`, the pKb came to 6.5 in assay [1], 6.5 in assay [2] and 5.9 in assay [3].

For `CN(C)Cc1ccc(COC(=O)C2c3ccccc3-c3ccccc32)o1`, the figures for the pKb in assay [1], in assay [2] and in assay [3] were 5.6, 5.8 and 4.8, respectively.

In the case of `CN(Cc1ccccc1)Cc1ccc(COC(=O)C(c2ccccc2)C2CCCCC2)o1` (stereo not given), the pKb in assay [1], in assay [2] and in assay [3] was less than 5 each time.

For the molecule `CC(C)N(C)Cc1ccc(COC(=O)C(c2ccccc2)C2CCCCC2)o1` (stereo not given), the pKb stood at 6.7 in assay [1], 7 in assay [2] and 5 in assay [3].

On to `CN(C)Cc1ccc(COC(=O)C2c3ccccc3Oc3ccccc32)o1`, for which the pKb was found to be 6.6 in assay [1], 7.1 in assay [2] and 6.5 in assay [3].

Take `CCCN(C)Cc1ccc(COC(=O)C(c2ccccc2)C2CCCCC2)o1` (stereo not given): the pKb in assay [1] is 6; in assay [2] it was 6.8; in assay [3], less than 5.

`O=C(OCc1ccc(CN2CCC(O)CC2)o1)C(c1ccccc1)C1CCCCC1` (stereo not given): the pKb in assay [1] was 6; in assay [2], 6.5; in assay [3], less than 5.

`CCCCCN(C)Cc1ccc(COC(=O)C(c2ccccc2)C2CCCCC2)o1` (stereo not given): the results for the pKb in assay [1], in assay [2] and in assay [3] were less than 5, 6.9 and less than 5, respectively.

Regarding `CCN(CC)Cc1ccc(COC(=O)C(c2ccccc2)C2CCCCC2)o1` (stereo not given), the pKb is 6 in assay [1], 6.7 in assay [2] and less than 5 in assay [3].

Turning to `CN(C)Cc1ccc(COC(=O)C(c2ccccc2)C2CCCCC2)o1` (stereo not given), the pKb in assay [1] was determined as 7.2; in assay [2], 7.3; in assay [3], 5.9.

These data come from ChEMBL document CHEMBL1127431, “Cholinergic agents structurally related to furtrethonium. 2. Synthesis and antimuscarinic activity of a series of N-[5-[(1'-substituted-acetoxy) methyl]-2-furfuryl]dialkylamines” (J Med Chem, 1994).
